From ChEMBL document CHEMBL4368903, “Identification of GSK3186899/DDD853651 as a Preclinical Development Candidate for the Treatment of Visceral Leishmaniasis” (J Med Chem, 2019)
In brackets after ≈: the same amount, converted by molar mass.

What was measured:
[1] = Lipophilicity, log D of the compound at pH 7.4 assessed as chromatographic hydrophobicity index; type: physicochemical; settings: buffer
Method in brief: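 Reversed-phase C18 HPLC with fast acetonitrile gradient. CHI taken from gradient retention time via a calibration line of standards. ChromLogD = 0.0857 × CHI − 2.00.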

[2] = Kinetic aqueous solubility of the compound in phosphate buffer at pH 7.4 by CLND assay; type: physicochemical; settings: for solubility kinetic: phosphate buffer, read-out: Kinetic_solubility; for Kinetic_solubility: buffer
Method in brief: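 From 10 mM DMSO stock diluted 1:20 into pH 7.4 PBS, equilibrated 1 h at RT, filtered. Filtrate quantified by calibrated flow-injection CLND. Dynamic range 1–500 μM.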

[3] = system: Leishmania donovani; assay: Antileishmanial activity against Leishmania donovani […] in human THP1 cells by intramacrophage assay; type: functional, organism-based; settings: for EC50: Leishmania donovani, THP-1
[4] = Solubility of compound in fasted simulated intestinal fluid at 1 mg after 4 hrs by HPLC-UV analysis; type: physicochemical; settings: for solubility at 4 h: fasted simulated intestinal fluid; for solubility: 4 h
Method in brief: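 1 mg solid shaken in 1 mL FaSSIF (3 mM sodium taurocholate, 0.75 mM lecithin, phosphate buffer pH 6.5) at 900 rpm for 4 h at room temperature, then filtered. Supernatant quantified by HPLC-UV against single-point DMSO calibration. Range 1–1000 μg/mL.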

[5] = system: HepG2; assay: Cytotoxicity against human HepG2 cells; type: cell-based
[6] = Intrinsic clearance in human liver microsomes at 0.5 uM after 3 to 30 mins in presence of NADPH by UPLC-MS/MS analysis; type: ADME, Microsome
Method in brief: (§1)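 0.5 μM compound with female CD1 mouse or human liver microsomes, started with excess NADPH in 50 mM potassium phosphate pH 7.4. Aliquots at 0, 3, 6, 9, 15 and 30 min quenched in acetonitrile with internal standard. UPLC-MS/MS; rate constant from exponential decay of compound/IS ratio. Verapamil as positive control.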

[7] = Intrinsic clearance in CD1 mouse liver microsomes at 0.5 uM after 3 to 30 mins in presence of NADPH by UPLC-MS/MS analysis; type: ADME, Microsome; method in brief: as §1
[8] = system: THP-1; assay: Cytotoxicity against human THP1 cells; type: cell-based
[9] = system: Leishmania donovani; assay: Antileishmanial activity against Leishmania donovani axenic amastigote; type: functional, organism-based
[10] = Dissociation constant, pKa of the compound by UV-spectroscopy; type: physicochemical
Method in brief: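 Sirius T3 acid–base titration with UV read-out: 5 μL of 10 mM sample, absorbance over 54 pH values in about 5 min. Methanol cosolvent with Yasuda–Shedlovsky extrapolation used when precipitation occurred.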

| chromatographic logD [1] | solubility kinetic [2] [µM] | EC50 [3] [µM] | solubility at 4 h [4] [µg/mL] | Compound | further results |
| --- | --- | --- | --- | --- | --- |
| 4 | 12 (≈ 5.54 µg/mL) | 2 | – | O=S(=O)(CCC(F)(F)F)N[C@H]1CC[C@H](Nc2ncc3c(N4CCCC4)n[nH]c3n2)CC1 | – |
| 3 | 11 (≈ 5.18 µg/mL) | 6.31 | – | O=S(=O)(CCC(F)(F)F)N[C@H]1CC[C@H](Nc2ncc3c(-c4cncnc4)n[nH]c3n2)CC1 | – |
| 1.6 | 346 (≈ 165 µg/mL) | 31.6 | – | O=S(=O)(CCC(F)(F)F)N[C@H]1CC[C@H](Nc2ncc3c(N4CCNCC4)n[nH]c3n2)CC1 | – |
| – | 52 (≈ 25.6 µg/mL) | 5.01 | 23 (≈ 46.8 µM) | C[C@@H]1CN(c2n[nH]c3nc(N[C@H]4CC[C@H](NS(=O)(=O)CCC(F)(F)F)CC4)ncc23)CCO1 | – |
| 3.2 | 35 (≈ 16.7 µg/mL) | 3.16 | – | O=S(=O)(CCC(F)(F)F)N[C@H]1CC[C@H](Nc2ncc3c(C4CCOCC4)n[nH]c3n2)CC1 | – |
| – | – | > 50.1 | – | CC(C)Cc1n[nH]c2nc(N[C@H]3CC[C@H](NC(=O)Cc4ccccc4)CC3)ncc12 | EC50 [5]: 50.1 µM; CLH [6]: 1.9 mL/min/g; CLH [7]: 9.5 mL/min/g; EC50 [8]: > 50.1 µM |
| – | – | – | – | CC(C)CC(=O)c1sc(NC2CCCCC2)nc1N | EC50 [9]: 50.1 µM |
| – | 311 (≈ 158 µg/mL) | 1.26 | 53 (≈ 104 µM) | COc1nc(N[C@H]2CC[C@H](NS(=O)(=O)CCC(F)(F)F)CC2)nc2[nH]nc(N3CCOCC3)c12 | – |
| – | – | 6.31 | – | COc1nc(N[C@H]2CC[C@H](NS(=O)(=O)CC3CCCO3)CC2)nc2[nH]nc(N3CCOCC3)c12 (stereo in doubt; 35) | solubility [4]: 208 µg/mL (≈ 420 µM); Kinetic_solubility [2]: 421 µM |
| – | ≥ 310 | – | 88 (≈ 179 µM) | CC1COCCN1c1n[nH]c2nc(N[C@H]3CC[C@H](NS(=O)(=O)CCC(F)(F)F)CC3)ncc12 (stereo in doubt; 36) | pEC50 [3]: 5.6 |
| – | 412 (≈ 204 µg/mL) | – | 283 (≈ 571 µM) | COc1nc(N[C@H]2CC[C@H](NS(=O)(=O)CC3CCCO3)CC2)nc2[nH]nc(N3CCOCC3)c12 (stereo in doubt; 34) | pEC50 [3]: 5.4 |
| 3 | 259 (≈ 124 µg/mL) | 3.16 | 7 (≈ 14.7 µM) | O=S(=O)(CCC(F)(F)F)N[C@H]1CC[C@H](Nc2ncc3c(N4CCOCC4)n[nH]c3n2)CC1 | pKa [10]: 3.7 |
| – | – | 2 | – | CC1COCCN1c1n[nH]c2nc(N[C@H]3CC[C@H](NS(=O)(=O)CCC(F)(F)F)CC3)ncc12 (stereo in doubt; 37) | solubility [4]: 118 µg/mL (≈ 240 µM); Kinetic_solubility [2]: >= 292 uM |
| 4.4 | 46 (≈ 21.9 µg/mL) | 1.58 | – | O=S(=O)(CCC(F)(F)F)N[C@H]1CC[C@H](Nc2ncc3c(N4CCCCC4)n[nH]c3n2)CC1 | – |
